HTR2A ag – agonists of mouse serotonin 5-HT2A receptor (HTR2A) | CHO-K1 mHTR2A beta-arrestin complementation, luminescence; percent of 30 µM serotonin response | activation, % at 7.6 µM | actives 0.66% (n = 360,000) | P35363;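 active = activation above a run cutoff, the mean activation of all tested compounds plus 3 SD, cut at about 14% in these data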;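 note: 0% = plate median of compound wells and 100% = 30 µM serotonin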
Target sequence (P35363 whole entry, looked up): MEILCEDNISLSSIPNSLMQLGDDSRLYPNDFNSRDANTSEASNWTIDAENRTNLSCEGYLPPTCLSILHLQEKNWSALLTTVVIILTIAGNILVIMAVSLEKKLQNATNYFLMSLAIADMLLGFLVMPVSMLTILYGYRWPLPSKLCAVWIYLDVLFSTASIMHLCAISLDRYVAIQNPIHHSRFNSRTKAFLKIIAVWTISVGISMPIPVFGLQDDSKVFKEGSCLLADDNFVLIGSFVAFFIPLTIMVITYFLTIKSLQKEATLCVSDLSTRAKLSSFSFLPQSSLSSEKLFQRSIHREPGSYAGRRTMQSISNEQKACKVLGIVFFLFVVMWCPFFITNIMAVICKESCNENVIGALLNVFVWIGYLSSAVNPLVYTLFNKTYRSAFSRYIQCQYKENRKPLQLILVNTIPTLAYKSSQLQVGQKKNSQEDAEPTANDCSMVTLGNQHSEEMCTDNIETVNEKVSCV
CCR6 antag – CCR6 (human) receptor antagonism; AID 493098; actives 0.49% (n = 340,000); P51684; CHO-K1 CCR6 PathHunter beta-arrestin, luminescence, CCL20-stimulated; inhibition, % at 20 µM;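 active = compounds whose inhibition of the agonist-driven luminescence signal at 20 µM reaches about 50%, limit read from the data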;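 note: cells stimulated with CCL20 at 14 nM final; plate controls were DMSO with CCL20 for no effect and DMSO without agonist for full effect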
CXCR6 inh – blocks human CXCR6 beta-arrestin recruitment | inhibition, % at 20 µM | CHO-K1 PathHunter CXCR6 beta-arrestin, luminescence | actives 0.36% (n = 360,000) | O00574 | AID 602244; in the data active = inhibition above about 34%, passing the limit was not always enough;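 note: antagonist mode with CXCL16 agonist at 10 nM final; 0% = 10 nM CXCL16 with DMSO and 100% = unstimulated wells without agonist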
APJ antag – blocks the human apelin receptor APJ. inhibition, % at 20 µM. CHO-K1 APJ beta-arrestin complementation, luminescence. AID 2521. P35414. actives 0.32% (n = 330,000);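 active = inhibition above about 40% at 20 µM, limit read from the data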;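 note: cells challenged with 10 nM apelin-13 agonist together with compound; plate controls were apelin-13 plus DMSO wells for no effect and DMSO wells lacking apelin-13 for full effect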
APJ agonist – activates the human apelin receptor APJ; P35414; CHO-K1 APJ PathHunter beta-arrestin, luminescence; 0% DMSO wells, 100% apelin; actives 0.11% (n = 330,000); activation, % at 20 µM;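 active = activation more than six SD over the plate average, tested at 20 µM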;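 note: 0% = DMSO alone and 100% = apelin-13 at 10 nM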
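assay system = CHO-K1 APJ beta-arrestin complementation cell line | input = cell density 1000 per well | dosing = compound 20 µM once, DMSO 1% | timing = compound 90 min 25 °C, reagent 1 h | measured by = luminescence from split beta-galactosidase complementation, Galacton Star/Emerald II substrate | read-out basis = APJ agonist activity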
EBI2 antag – EBI2 (human) antagonism; P32249; actives 0.81% (n = 360,000); inhibition, % at 5 µM; AID 651636; EBI2 beta-arrestin recruitment, luminescence, 7a,25-OHC stimulated; in the data active = inhibition above about 38%;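 note: enzyme fragment complementation signal reports receptor beta-arrestin coupling in cells; 0% = agonist plus DMSO wells and 100% = wells without agonist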
APJ antag confirm – confirmation of human APJ apelin receptor antagonists. shares compounds with APJ antag. AID 2766. inhibition, % at 20 µM. actives 66% (n = 950). APJ beta-arrestin recruitment, luminescence, antagonist mode; in the data active = inhibition above about 50%
An asterisk follows results filed as active; · = not tested or not shown. Most compounds without a hit are left out; they make up all but 2.1% or so of the library.

SMILES	HTR2A ag	CCR6 antag	CXCR6 inh	APJ antag	APJ agonist	EBI2 antag	APJ antag confirm
COc1cc(/C=C2\SC(=S)N(N(C)c3ccccc3)C2=O)ccc1O	6.7	14.5	2.7	56.4*	-10.9	-0.3	95.4*
Cc1ccc(NC(=O)Cn2nnc(C(=O)Nc3ccc(C)c(C)c3)c2N)cc1	5.7	2.3	7.6	54.9*	0.3	2.1	36.7
CC(=O)NC(=S)Nc1cccc2c(C)cc(C)nc12	1.0	11.5	-6.2	10.8	-3.3	-5.2	·
O=c1c2cc(Br)ccc2[nH]c(=S)n1Cc1ccccn1	-3.1	55.6*	50.8*	58.5*	-6.6	11.7	93.2*
O=C(NCc1ccco1)C(=S)N1CCCCC1	3.0	5.0	-3.6	10.5	-1.9	-1.1	·
CCN(CC)c1ccc2c(C)c(Cl)c(=O)oc2c1	5.7	-2.9	1.0	-3.4	-1.2	-3.2	·
O=C/C(=C\Nc1ccc(S(=O)(=O)CCO)cc1)c1nc2cc(Cl)ccc2o1	1.8	44.0	12.1	104.8*	0.6	4.5	14.3
O=C(N/N=C/c1ccc(Cl)cc1Cl)c1ccncc1	-0.9	7.2	-6.4	-15.6	-3.3	-19.2	·
COc1cc(/C=C2\SC(=S)N(Nc3ccccc3)C2=O)ccc1O	-11.0	74.2*	51.4*	56.0*	-7.3	14.7	96.8*
COCC(C)NC(=O)C1CCN(S(=O)(=O)c2ccc3ccccc3c2)CC1 (stereo unspecified)	-8.1	3.1	-7.1	-11.3	9.3	-2.8	·
Cc1ccc(C(=O)COC(=O)CCS(=O)(=O)c2ccccc2)cc1[N+](=O)[O-]	1.9	29.0	25.6	39.4	-9.3	4.8	·
COc1cc(/C=C2/C(=O)NN(c3ccc(Cl)cc3)C2=O)cc(OC)c1O	1.0	42.0	33.8	40.8*	-7.7	8.4	46.4
COC(=O)c1[nH]c(=O)c2ccccc2c1O	-2.2	67.8*	0.4	42.8*	-17.1	10.3	-12.5
Cc1ccc(-c2csc3nc(C)n(N)c(=O)c23)o1	1.7	16.0	2.9	-17.1	-2.8	-6.7	·
COc1ccc(S(=O)(=O)Cc2ccc(C(=O)NCc3ccccc3OC)o2)cc1	-6.5	16.8	1.8	44.6*	3.1	28.6	3.7
Cn1c(=O)c(C(=S)NC(=O)C2CC2)c(N)n(Cc2ccccc2)c1=O	·	·	·	41.9*	-12.7	·	72.1*
Cc1ccc(NNC(=O)c2c(C)noc2C)cc1Cl	-2.1	14.0	3.9	55.8*	-12.6	18.8	69.7*
CCCCCCn1cc(CN2CC(N3CCN(CCN(C)C)CC3)CS2(=O)=O)nn1 (stereo unspecified)	1.3	·	4.1	·	·	3.8	·
Cc1cccc(NC(=S)NC(=O)c2cc(-c3ccccc3)nc3ccccc23)c1	6.3	49.4	34.5	30.0	-18.4	14.0	·
COc1cc(/C=C2\SC(=S)N(C(Cc3ccccc3)C(=O)O)C2=O)ccc1O (stereo unspecified)	-0.1	30.0	25.8	47.5*	-7.0	-6.5	82.2*
Cc1ccc(N2C(=O)C(Cc3ccc(O)cc3)NC2=S)cc1C (stereo unspecified)	-0.8	-44.3	8.5	66.5*	0.8	0.8	42.0
COc1cc(NS(=O)(=O)c2ccc(N/C=C(\C#N)c3nc4cc(Cl)ccc4o3)cc2)nc(OC)n1	-0.7	24.1	12.6	40.9*	1.4	2.4	-2.0
CCOC(=O)c1nnc2c(Br)c(-c3ccccc3)nn2c1C	7.7	38.4	27.8	44.0*	-13.0	15.1	14.6
CCCn1nc(NC(=O)C2CCCO2)c2cc3cc(C)ccc3nc21 (stereo unspecified)	-5.2	-14.1	-0.8	5.8	-2.8	3.2	·
COc1ccc(OC)c(C2=Nn3c(nnc3-c3ccncc3)SC2)c1	-3.4	6.7	-2.6	9.2	-0.8	21.5	·
SMILES	HTR2A ag	CCR6 antag	CXCR6 inh	APJ antag	APJ agonist	EBI2 antag	APJ antag confirm
O=C1CN(C(=O)CSc2nnc(Nc3ccccc3)s2)c2ccccc2N1	2.0	3.5	-4.8	-5.2	-3.0	0.6	·
CCCCNC(=S)NNC(=O)CCn1nc(C)c(Br)c1C	-26.7	40.6	27.7	64.3*	-15.4	19.8	124.8*
O=C(C1=C(O)C(=O)N(CCN2CCOCC2)C1c1ccco1)c1cc2ccccc2o1 (stereo unspecified)	-6.2	14.2	25.7	50.2*	-24.4	10.2	41.3
O=C(CSc1nc2c([nH]c3ccccc32)c(=O)n1-c1ccccc1)NCC1CCCO1 (stereo unspecified)	-20.1	73.0*	53.0*	63.7*	-21.0	33.5	83.1*
C/C(=N\O)C(=O)C(CN1CCCCC1)CN1CCCCC1	-7.3	50.6*	24.5	42.0*	-1.4	-5.4	22.6
COc1cc(/C=C2/C(=O)N(c3ccc(C(=O)O)cc3)N=C2C)cc(OC)c1O	0.6	68.7*	40.2*	58.8*	-7.7	0.7	94.5*
COc1ccc(/C=N\Nc2ccc([N+](=O)[O-])cc2)c(C(=O)O)c1OC	1.2	23.7	15.0	46.6*	-4.8	-4.3	59.9*
Cc1[nH]nc(NCCO)c1[N+](=O)[O-]	2.7	-2.8	-1.5	10.0	-0.8	-3.8	·
O=C(CNc1ccc(F)cc1)c1ccccc1	-0.9	80.2*	53.3*	75.6*	-15.3	26.6	110.5*
S=C1NC2(CCCCC2)N=C1c1ccccc1	2.1	-15.9	0.6	-27.0	-2.0	-15.3	·
COc1cccc2sc(Nc3nc(-c4ccccn4)cs3)nc12	-8.2	·	37.2	52.4*	-7.1	85.9*	23.5
Oc1c(C(c2ccccc2Cl)N2CCCC2)ccc2cccnc12 (stereo unspecified)	-10.8	43.3	23.8	56.4*	-6.6	50.9*	55.9*
CC(=O)Nc1cccc(CNCc2cccc(NC(C)=O)c2)c1	5.3	12.6	-8.8	15.1	3.8	-17.0	·
CN[C@H]1CCc2cc(OC)c(OC)c(OC)c2-c2ccc(N(C)CC(OC)OC)c(=O)cc21	0.8	-10.3	7.9	-45.4	-3.4	3.7	·
Cn1cccc1/C=C(/C#N)C(N)=S	-2.5	28.6	7.7	41.1*	-8.6	1.2	57.6*
CCCN1Cc2cccc(C(=O)N3CCN(c4ccccc4)CC3)c2C1=O	-3.6	-6.7	-2.8	12.6	-0.7	-19.3	·
O=[N+]([O-])c1ccc(O)c(/C=N/Nc2ccc(Cl)nn2)c1	-7.1	89.6*	78.6*	54.7*	-25.3	76.8*	81.3*
Cn1c(O)c(N=Nc2nc(-c3ccccc3)cs2)c2ccccc21	-1.3	60.7*	33.8	50.0*	-7.0	25.7	61.6*
CC(=O)Nc1ccc(Nc2ccc3nonc3c2[N+](=O)[O-])cc1	-4.7	-6.2	-6.3	-12.7	1.3	-10.1	·

Assay outcomes: PubChem, several laboratories
